We go through eight molecules from ChEMBL document CHEMBL1148402, “Anti-AIDS agents. 52. Synthesis and anti-HIV activity of hydroxymethyl (3'R,4'R)-3',4'-di-O-(S)-camphanoyl-(+)-cis-khellactone derivatives” (J Med Chem, 2004).

pEC50, pIC50: −log10 of the molar value.

The first series relates to H9. As to the kind of experiment: Concentration required to inhibit uninfected H9 cell growth by 50%. It counts as functional, cell-based. The note with it: Homo sapiens. Summed up: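 Mock-infected H9 cells handled in parallel under the same conditions as the infection assay, without virus. Viability read by XTT on day 6. IC50 is the concentration toxic to 50% of mock-infected cells. Averages of at least two experiments.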
The pIC50 is the negative decadic logarithm of the IC50, by convention in mol/L. Read a low pIC50 as a large IC50. `Cc1cc(=O)oc2c3c(c(CN)cc12)OC(C)(C)[C@H](OC(=O)C12CCC(C)(C(=O)O1)C2(C)C)[C@@H]3OC(=O)C12CCC(C)(C(=O)O1)C2(C)C` (stereo not given in full) had a pIC50 of less than 4.82.
Same read-out and setting: the value for `CC(=O)OCc1cc2c(C)cc(=O)oc2c2c1OC(C)(C)[C@H](OC(=O)C13CCC(C)(C(=O)O1)C3(C)C)[C@@H]2OC(=O)C12CCC(C)(C(=O)O1)C2(C)C` (stereo not given in full) was less than 4.85; that for `CC(=O)OCc1c(C)c2ccc3c(c2oc1=O)[C@@H](OC(=O)C12CCC(C)(C(=O)O1)C2(C)C)[C@@H](OC(=O)C12CCC(C)(C(=O)O1)C2(C)C)C(C)(C)O3` (stereo not given in full) was 4.83; that for `Cc1c(CO)c(=O)oc2c3c(ccc12)OC(C)(C)[C@H](OC(=O)C12CCC(C)(C(=O)O1)C2(C)C)[C@@H]3OC(=O)C12CCC(C)(C(=O)O1)C2(C)C` (stereo not given in full) was 4.60.
Same read-out and setting: the value for `CC1(C)Oc2ccc3cc(CBr)c(=O)oc3c2[C@@H](OC(=O)C23CCC(C)(C(=O)O2)C3(C)C)[C@H]1OC(=O)C12CCC(C)(C(=O)O1)C2(C)C` (stereo not given in full) was less than 4.95; that for `Cc1cc(=O)oc2c3c(ccc12)OC(C)(C)[C@H](OC(=O)C12CCC(C)(C(=O)O1)C2(C)C)[C@@H]3OC(=O)C12CCC(C)(C(=O)O1)C2(C)C` (stereo not given in full) was 4.63.
Turning to `Cc1cc(=O)oc2c3c(c(CO)cc12)OC(C)(C)[C@H](OC(=O)C12CCC(C)(C(=O)O1)C2(C)C)[C@@H]3OC(=O)C12CCC(C)(C(=O)O1)C2(C)C` (stereo not given in full), the pIC50 is less than 4.82.

A further series deals with Rattus norvegicus. As to the kind of experiment: Half-life in male Sprague-Dawley rats following an intravenous bolus dose at 10-20 mg/kg. It counts as ADME, organism-based. To be noted: in vivo. Put shortly: (§1)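 Adult male Sprague–Dawley rats (approx. 250 g) dosed iv at 10-20 mg/kg and orally as a suspension at 25 mg/kg. Nine 0.4 mL blood samples taken over 8 h. Plasma levels measured by reversed-phase HPLC with UV (320 nm) and fluorescence (ex 320/em 380 nm) detection. Detection limit approx. 50 ng/mL (UV) and 10 ng/mL (fluorescence) from 0.10 mL plasma. Parameters from noncompartmental analysis; half-life from the terminal log-linear phase; N=3–4 rats.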
Molecule `Cc1c(CO)c(=O)oc2c3c(ccc12)OC(C)(C)[C@H](OC(=O)C12CCC(C)(C(=O)O1)C2(C)C)[C@@H]3OC(=O)C12CCC(C)(C(=O)O1)C2(C)C` (stereo not given in full) displayed a T1/2 of 3.12 h.
In the case of `Cc1cc(=O)oc2c3c(ccc12)OC(C)(C)[C@H](OC(=O)C12CCC(C)(C(=O)O1)C2(C)C)[C@@H]3OC(=O)C12CCC(C)(C(=O)O1)C2(C)C` (stereo not given in full), the T1/2 worked out at 2.42 h.
Same read-out and setting: the value for `Cc1cc(=O)oc2c3c(c(CO)cc12)OC(C)(C)[C@H](OC(=O)C12CCC(C)(C(=O)O1)C2(C)C)[C@@H]3OC(=O)C12CCC(C)(C(=O)O1)C2(C)C` (stereo not given in full) was 0.867 h.

Tested on in another series: not listed separately
In words: Therapeutic index (IC50/EC50) was determined. The note with it: read-out: TI. Put shortly:
(§2)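 H9 T-cells (3 × 10^5 cells/mL) in RPMI 1640 with 10% FCS at 37 °C, 5% CO2, infected with HIV-1 IIIB (125 TCID50). Medium replaced on days 1 and 4 post-infection. Supernatant p24 antigen capture read on day 6. EC50 is the concentration suppressing replication by 50%; TI = IC50/EC50. AZT run as positive control. Averages of at least two experiments.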
For the molecule `Cc1cc(=O)oc2c3c(c(CN)cc12)OC(C)(C)[C@H](OC(=O)C12CCC(C)(C(=O)O1)C2(C)C)[C@@H]3OC(=O)C12CCC(C)(C(=O)O1)C2(C)C` (stereo not given in full), the selectivity ratio is greater than 102.
`CC(=O)OCc1cc2c(C)cc(=O)oc2c2c1OC(C)(C)[C@H](OC(=O)C13CCC(C)(C(=O)O1)C3(C)C)[C@@H]2OC(=O)C12CCC(C)(C(=O)O1)C2(C)C` (stereo not given in full): the selectivity ratio was greater than 26.
The same measure, in the same setting: the value for `CC(=O)OCc1c(C)c2ccc3c(c2oc1=O)[C@@H](OC(=O)C12CCC(C)(C(=O)O1)C2(C)C)[C@@H](OC(=O)C12CCC(C)(C(=O)O1)C2(C)C)C(C)(C)O3` (stereo not given in full) was 567.
The same measure, in the same setting: the value for `Cc1c(CO)c(=O)oc2c3c(ccc12)OC(C)(C)[C@H](OC(=O)C12CCC(C)(C(=O)O1)C2(C)C)[C@@H]3OC(=O)C12CCC(C)(C(=O)O1)C2(C)C` (stereo not given in full) was 5800; that for `CC1(C)Oc2ccc3cc(CBr)c(=O)oc3c2[C@@H](OC(=O)C23CCC(C)(C(=O)O2)C3(C)C)[C@H]1OC(=O)C12CCC(C)(C(=O)O1)C2(C)C` (stereo not given in full) was greater than 186.
Same read-out and setting: under `Cc1cc(=O)oc2c3c(c(CO)cc12)OC(C)(C)[C@H](OC(=O)C12CCC(C)(C(=O)O1)C2(C)C)[C@@H]3OC(=O)C12CCC(C)(C(=O)O1)C2(C)C` (stereo not given in full) stands greater than 135.

Tested on in the next series: not listed separately
As to the kind of experiment: Bioavailability in male Sprague-Dawley rats following an intravenous bolus dose at 10-20 mg/kg. To be noted: rat, in vivo. It counts as ADME, organism-based. Summed up:
as §1
A word on the bioavailability: it is the share of a dose that reaches the circulation, judged against a reference dose that is usually intravenous. A low value points to poor availability. Consider `Cc1c(CO)c(=O)oc2c3c(ccc12)OC(C)(C)[C@H](OC(=O)C12CCC(C)(C(=O)O1)C2(C)C)[C@@H]3OC(=O)C12CCC(C)(C(=O)O1)C2(C)C` (stereo not given in full), for which the bioavailability was 15%.

A further series concerns Rattus norvegicus. As to the kind of experiment: Vss in male Sprague-Dawley rats following an intravenous bolus dose at 10-20 mg/kg. Format: ADME, organism-based. The note with it: in vivo. Put shortly: as §1
By Vss is commonly meant the apparent volume that relates the amount in the body to the concentration in plasma or blood. Low readings indicate confinement near the circulation, high ones extensive tissue distribution. For the molecule `Cc1c(CO)c(=O)oc2c3c(ccc12)OC(C)(C)[C@H](OC(=O)C12CCC(C)(C(=O)O1)C2(C)C)[C@@H]3OC(=O)C12CCC(C)(C(=O)O1)C2(C)C` (stereo not given in full), the Vss amounted to 18.5 L/kg.
Same read-out and setting: the value for `Cc1cc(=O)oc2c3c(ccc12)OC(C)(C)[C@H](OC(=O)C12CCC(C)(C(=O)O1)C2(C)C)[C@@H]3OC(=O)C12CCC(C)(C(=O)O1)C2(C)C` (stereo not given in full) was 10.1 L/kg.
The molecule `Cc1cc(=O)oc2c3c(c(CO)cc12)OC(C)(C)[C@H](OC(=O)C12CCC(C)(C(=O)O1)C2(C)C)[C@@H]3OC(=O)C12CCC(C)(C(=O)O1)C2(C)C` (stereo not given in full) displayed a Vss of 3.89 L/kg. This Vss lies about 2.6-fold lower than the previous one.

In a further series the test system is Human immunodeficiency virus 1. As to the kind of experiment: Concentration required to inhibit HIV-1 replication in acutely infected H9 lymphocytes by 50%. Format: functional, organism-based.
Conditions: not given
Summed up:
as §2
The pEC50 is −log10 of the EC50, conventionally taken in molar units. Lower therefore signals a high EC50. Turning to `Cc1cc(=O)oc2c3c(c(CN)cc12)OC(C)(C)[C@H](OC(=O)C12CCC(C)(C(=O)O1)C2(C)C)[C@@H]3OC(=O)C12CCC(C)(C(=O)O1)C2(C)C` (stereo not given in full), the pEC50 is 6.83.
The same measure, in the same setting: under `CC(=O)OCc1cc2c(C)cc(=O)oc2c2c1OC(C)(C)[C@H](OC(=O)C13CCC(C)(C(=O)O1)C3(C)C)[C@@H]2OC(=O)C12CCC(C)(C(=O)O1)C2(C)C` (stereo not given in full) stands 6.26.
Turning to `Cc1cn([C@H]2C[C@H](N=[N+]=[N-])[C@@H](CO)O2)c(=O)[nH]c1=O` [ZIDOVUDINE], the pEC50 was 6.73.
The same measure, in the same setting: the value for `CC(=O)OCc1c(C)c2ccc3c(c2oc1=O)[C@@H](OC(=O)C12CCC(C)(C(=O)O1)C2(C)C)[C@@H](OC(=O)C12CCC(C)(C(=O)O1)C2(C)C)C(C)(C)O3` (stereo not given in full) was 7.59; that for `Cc1c(CO)c(=O)oc2c3c(ccc12)OC(C)(C)[C@H](OC(=O)C12CCC(C)(C(=O)O1)C2(C)C)[C@@H]3OC(=O)C12CCC(C)(C(=O)O1)C2(C)C` (stereo not given in full) was 8.40; that for `CC1(C)Oc2ccc3cc(CBr)c(=O)oc3c2[C@@H](OC(=O)C23CCC(C)(C(=O)O2)C3(C)C)[C@H]1OC(=O)C12CCC(C)(C(=O)O1)C2(C)C` (stereo not given in full) was 7.23.
Same read-out and setting: the value for `Cc1cc(=O)oc2c3c(ccc12)OC(C)(C)[C@H](OC(=O)C12CCC(C)(C(=O)O1)C2(C)C)[C@@H]3OC(=O)C12CCC(C)(C(=O)O1)C2(C)C` (stereo not given in full) was 8.82; that for `Cc1cc(=O)oc2c3c(c(CO)cc12)OC(C)(C)[C@H](OC(=O)C12CCC(C)(C(=O)O1)C2(C)C)[C@@H]3OC(=O)C12CCC(C)(C(=O)O1)C2(C)C` (stereo not given in full) was 6.95.

The next series deals with Rattus norvegicus. As to the kind of experiment: Clearance in male Sprague-Dawley rats following an intravenous bolus dose at 10-20 mg/kg. Format: ADME, organism-based. The note with it: in vivo.
As to `Cc1c(CO)c(=O)oc2c3c(ccc12)OC(C)(C)[C@H](OC(=O)C12CCC(C)(C(=O)O1)C2(C)C)[C@@H]3OC(=O)C12CCC(C)(C(=O)O1)C2(C)C` (stereo not given in full), the CL came out at 284 L/h/kg.
Still for that read-out and setting: under `Cc1cc(=O)oc2c3c(c(CO)cc12)OC(C)(C)[C@H](OC(=O)C12CCC(C)(C(=O)O1)C2(C)C)[C@@H]3OC(=O)C12CCC(C)(C(=O)O1)C2(C)C` (stereo not given in full) stands 284 L/h/kg.

The next series relates to Rattus norvegicus. As to the kind of experiment: Volume distribution of compound in male Sprague-Dawley rats following an intravenous bolus dose at 10-20 mg/kg. It counts as ADME, organism-based. The note with it: in vivo. Put shortly: as §1
What is called Vd is a proportionality between amount in the body and measured concentration, not a real space. With `Cc1c(CO)c(=O)oc2c3c(ccc12)OC(C)(C)[C@H](OC(=O)C12CCC(C)(C(=O)O1)C2(C)C)[C@@H]3OC(=O)C12CCC(C)(C(=O)O1)C2(C)C` (stereo not given in full), the Vd amounted to 22.9 L/kg.
Still for that read-out and setting: under `Cc1cc(=O)oc2c3c(ccc12)OC(C)(C)[C@H](OC(=O)C12CCC(C)(C(=O)O1)C2(C)C)[C@@H]3OC(=O)C12CCC(C)(C(=O)O1)C2(C)C` (stereo not given in full) stands 12 L/kg; under `Cc1cc(=O)oc2c3c(c(CO)cc12)OC(C)(C)[C@H](OC(=O)C12CCC(C)(C(=O)O1)C2(C)C)[C@@H]3OC(=O)C12CCC(C)(C(=O)O1)C2(C)C` (stereo not given in full), 5.9 L/kg.

In a further series the test system is Rattus norvegicus. As to the kind of experiment: Bioavailability in rat (Sprague-Dawley) (male) (dose 10-20 mg/kg). Format: ADME, organism-based. The note with it: in vivo. Summed up: as §1
`Cc1cc(=O)oc2c3c(ccc12)OC(C)(C)[C@H](OC(=O)C12CCC(C)(C(=O)O1)C2(C)C)[C@@H]3OC(=O)C12CCC(C)(C(=O)O1)C2(C)C` (stereo not given in full): the F entry is recorded as “Not detected”.
Still for that read-out and setting: under `Cc1cc(=O)oc2c3c(c(CO)cc12)OC(C)(C)[C@H](OC(=O)C12CCC(C)(C(=O)O1)C2(C)C)[C@@H]3OC(=O)C12CCC(C)(C(=O)O1)C2(C)C` (stereo not given in full) stands “Not detected”.
